From ChEMBL document CHEMBL3351593, “Potent nonimmunosuppressive cyclophilin inhibitors with improved pharmaceutical properties and decreased transporter inhibition” (J Med Chem, 2014)
≈ marks a conversion by molar mass, not a printed value.

What was measured:
Hepatitis C virus [1] = assay: Antiviral activity against HCV subtype 1b in human Huh7.5 cells expressing subgenomic HCV replicons and coexpressing luciferase reporter gene; assay type: functional, cell-based, Hepacivirus hominis; conditions: genotype 1b, Huh-7
Outline: (§1)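 Stable Huh7.5 lines carrying genotype 1a or 1b subgenomic replicons with luciferase reporter, made by RNA electroporation and G418 selection. Assay run in phenol red-free DMEM without G418, sixteen half-log compound dilutions, in triplicate. Luciferase signal read after 72 h relative to DMSO controls, giving EC50.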

[2] = molecular target: T1, Solute carrier organic anion transporter family member 1B1 (Homo sapiens, UniProt Q9Y6L6); assay: Inhibition of OATP1B1 (unknown origin) expressed in CHO cells using 8-fluorescein-cAMP substrate by fluorescent photometry; assay type: ADME, cell-based
T1 sequence (Q9Y6L6 whole entry): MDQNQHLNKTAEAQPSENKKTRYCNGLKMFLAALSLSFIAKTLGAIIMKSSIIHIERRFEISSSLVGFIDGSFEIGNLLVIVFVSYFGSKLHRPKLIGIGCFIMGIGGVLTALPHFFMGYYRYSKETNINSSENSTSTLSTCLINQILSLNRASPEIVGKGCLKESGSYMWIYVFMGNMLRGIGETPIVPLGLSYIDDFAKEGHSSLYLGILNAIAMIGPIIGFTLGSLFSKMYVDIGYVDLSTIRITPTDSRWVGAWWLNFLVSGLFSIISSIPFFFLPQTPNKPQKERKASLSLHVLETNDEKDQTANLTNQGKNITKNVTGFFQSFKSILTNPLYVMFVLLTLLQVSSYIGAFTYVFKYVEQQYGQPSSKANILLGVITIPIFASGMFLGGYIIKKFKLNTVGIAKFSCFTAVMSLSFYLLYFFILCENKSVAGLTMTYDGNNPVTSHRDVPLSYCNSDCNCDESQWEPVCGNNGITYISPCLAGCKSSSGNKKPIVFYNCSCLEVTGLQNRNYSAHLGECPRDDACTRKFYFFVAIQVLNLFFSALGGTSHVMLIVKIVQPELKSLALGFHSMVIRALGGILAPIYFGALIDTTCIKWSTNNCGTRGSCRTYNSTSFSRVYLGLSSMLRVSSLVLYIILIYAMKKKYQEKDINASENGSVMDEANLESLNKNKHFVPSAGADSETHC
Outline: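 CHO-OATP1B1 cells and vector control cells cultured 2 days, then washed and equilibrated 15 min in HBSS + 10 mM HEPES. Exposed 10 min to 2.5 μM 8-fluorescein-cAMP with inhibitor at 0−30 μM (up to 1% DMSO). Cells washed and lysed, uptake measured by fluorescence, and IC50 taken from the concentration-response curve.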

[3] = Kinetic solubility of the compound in pH 7.0 water; assay type: physicochemical; conditions: read-out: Kinetic_solubility
[4] = Lipophilicity, log D of the compound; assay type: physicochemical; conditions: octanol/water
[5] = molecular target: Peptidyl-prolyl cis-trans isomerase B (Homo sapiens, UniProt P23284); assay: Binding affinity to human cyclophilin B by surface plasmon resonance method
Outline: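 Biotinylated cyclophilin proteins examined by single-cycle kinetics SPR. Running buffer 10 mM HEPES pH 7.4, 150 mM NaCl, 0.05% P20, 3% DMSO, with inhibitor. Each concentration injected for 1 min at 50 μL/min, then 10 min dissociation. kon, koff and KD obtained from a 1:1 binding fit.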

[6] = molecular target: Peptidyl-prolyl cis-trans isomerase F, mitochondrial (Homo sapiens, UniProt P30405); assay: Binding affinity to human cyclophilin F by surface plasmon resonance method
Outline: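 Surface plasmon resonance with biotinylated cyclophilin protein, single-cycle kinetics. Running buffer 10 mM HEPES pH 7.4, 150 mM NaCl, 0.05% P20, 3% DMSO, with inhibitor present. Compound injected at several concentrations, 1 min contact each at 50 μL/min, then 10 min final dissociation. kon, koff and KD obtained from a 1:1 binding model fit.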

Hepatitis C virus [7] = assay: Antiviral activity against HCV subtype 1a in human Huh7.5 cells expressing subgenomic HCV replicons and coexpressing luciferase reporter gene; assay type: functional, cell-based, Hepacivirus hominis; conditions: Huh-7; outline: as §1
PBMC = assay: Cytotoxicity against PHA-stimulated human PBMC by 5-bromo-2'-deoxyuridine incorporation assay; assay type: cell-based
Outline: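 Fresh PBMCs from two human donors in X-VIVO 15 medium, stimulated with PHA. Seven concentrations taken from a half-log series. Incubated 60 h at 37 °C, 5% CO2, with BrdU added for the final 12 h. Incorporation read by anti-BrdU ELISA at 450 nm. Percent inhibition against PHA-stimulated untreated cells after background subtraction, four-parameter fit giving IC50.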

[8] = molecular target: T1, Solute carrier organic anion transporter family member 1B1; assay: Inhibition of OATP1B1 (unknown origin) expressed in HEK293 cells using [3H]estradiol-17beta-glucuronide substrate; assay type: ADME, cell-based
Outline: (§2)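 Recombinant OATP1B1 or OATP1B3 expressed in HEK293 cells, with [3H]estradiol-17β-glucuronide as substrate; IC50 determined.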

[9] = molecular target: T2, Solute carrier organic anion transporter family member 1B3 (Homo sapiens, UniProt Q9NPD5); assay: Inhibition of OATP1B3 (unknown origin) expressed in HEK293 cells using [3H]estradiol-17beta-glucuronide substrate; assay type: ADME, cell-based; outline: as §2
T2 sequence (Q9NPD5 whole entry): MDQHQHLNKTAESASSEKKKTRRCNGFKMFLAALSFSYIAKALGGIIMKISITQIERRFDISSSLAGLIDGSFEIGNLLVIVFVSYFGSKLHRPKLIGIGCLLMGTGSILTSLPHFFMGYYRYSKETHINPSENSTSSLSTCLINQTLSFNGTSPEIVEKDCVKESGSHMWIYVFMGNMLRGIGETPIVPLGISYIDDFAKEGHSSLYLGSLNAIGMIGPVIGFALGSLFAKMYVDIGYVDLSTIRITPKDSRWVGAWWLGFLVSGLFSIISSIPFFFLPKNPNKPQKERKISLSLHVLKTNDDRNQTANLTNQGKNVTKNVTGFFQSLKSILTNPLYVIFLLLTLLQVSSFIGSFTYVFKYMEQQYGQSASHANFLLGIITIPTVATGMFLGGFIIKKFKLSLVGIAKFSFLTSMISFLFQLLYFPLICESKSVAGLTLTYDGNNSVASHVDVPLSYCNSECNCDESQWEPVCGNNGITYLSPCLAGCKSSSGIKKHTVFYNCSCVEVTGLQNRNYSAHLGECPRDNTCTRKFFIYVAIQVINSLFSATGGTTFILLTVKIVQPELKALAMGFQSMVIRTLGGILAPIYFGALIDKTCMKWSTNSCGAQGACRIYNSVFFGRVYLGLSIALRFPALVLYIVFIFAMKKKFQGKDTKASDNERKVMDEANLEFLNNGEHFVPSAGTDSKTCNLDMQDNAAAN

Bile salt export pump = Bile salt export pump (Homo sapiens, UniProt O95342); assay: Inhibition of BSEP (unknown origin) expressed in HEK293 cells using [3H]taurocholic acid substrate; assay type: ADME, cell-based
Outline: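 BSEP activity in HEK293 cells, measured with [3H]taurocholic acid uptake as substrate; IC50 reported.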

[10] = molecular target: ATP-dependent translocase ABCB1 (Homo sapiens, UniProt P08183); assay: Inhibition of MDR1 (unknown origin) expressed in MDA T0.3 cells using rhodamine 123 substrate; assay type: ADME, cell-based
Outline: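 MDR1 activity in MDA T0.3 cells, measured with rhodamine 123 as substrate; IC50 reported.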

[11] = AUC in rat blood at 25 mg/kg, po after 72 hrs; assay type: ADME, organism-based; set-up: time < 72 hr, dose 25 mg/kg, route oral; conditions: whole blood
Outline: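 Oral dosing as a solution in MEPC: rat 25 mg/kg, dog 1 mg/kg. Blood and plasma collected separately over 0−72 h and AUC computed for each matrix.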

Chain of ATP-dependent translocase ABCB1 (P08183 whole entry): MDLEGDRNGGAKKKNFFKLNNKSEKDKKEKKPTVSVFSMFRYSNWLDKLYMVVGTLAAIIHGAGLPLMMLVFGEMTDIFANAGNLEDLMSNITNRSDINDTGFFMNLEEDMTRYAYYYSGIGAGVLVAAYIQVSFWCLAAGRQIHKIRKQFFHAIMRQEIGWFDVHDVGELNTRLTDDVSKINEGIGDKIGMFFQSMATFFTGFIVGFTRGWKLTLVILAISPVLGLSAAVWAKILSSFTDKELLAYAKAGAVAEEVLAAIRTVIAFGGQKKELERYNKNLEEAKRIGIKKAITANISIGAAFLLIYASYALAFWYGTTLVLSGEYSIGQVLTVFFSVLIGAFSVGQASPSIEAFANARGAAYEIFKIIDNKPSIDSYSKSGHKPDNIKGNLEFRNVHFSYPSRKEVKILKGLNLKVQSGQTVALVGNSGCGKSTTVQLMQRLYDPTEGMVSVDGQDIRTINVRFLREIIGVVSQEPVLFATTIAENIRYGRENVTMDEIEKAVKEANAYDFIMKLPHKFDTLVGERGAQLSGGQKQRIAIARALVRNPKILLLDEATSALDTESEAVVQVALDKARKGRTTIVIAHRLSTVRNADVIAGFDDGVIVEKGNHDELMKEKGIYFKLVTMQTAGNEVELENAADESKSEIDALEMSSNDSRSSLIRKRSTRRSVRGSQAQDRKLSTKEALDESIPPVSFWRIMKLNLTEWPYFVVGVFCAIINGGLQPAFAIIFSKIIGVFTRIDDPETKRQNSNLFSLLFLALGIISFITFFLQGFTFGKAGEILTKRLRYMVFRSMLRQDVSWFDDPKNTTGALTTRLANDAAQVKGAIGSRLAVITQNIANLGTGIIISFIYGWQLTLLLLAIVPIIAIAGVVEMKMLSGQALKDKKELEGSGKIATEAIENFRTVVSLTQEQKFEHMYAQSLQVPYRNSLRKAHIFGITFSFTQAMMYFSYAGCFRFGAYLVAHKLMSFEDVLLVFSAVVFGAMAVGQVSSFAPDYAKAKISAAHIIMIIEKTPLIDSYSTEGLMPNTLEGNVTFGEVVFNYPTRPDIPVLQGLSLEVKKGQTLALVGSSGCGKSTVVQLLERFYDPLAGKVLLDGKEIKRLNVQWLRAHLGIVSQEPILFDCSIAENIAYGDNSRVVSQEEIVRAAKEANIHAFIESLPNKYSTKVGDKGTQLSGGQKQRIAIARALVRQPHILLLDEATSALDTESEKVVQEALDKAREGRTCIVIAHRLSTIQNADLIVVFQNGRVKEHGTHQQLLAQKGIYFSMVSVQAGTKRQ
Chain of Peptidyl-prolyl cis-trans isomerase F, mitochondrial (P30405 whole entry): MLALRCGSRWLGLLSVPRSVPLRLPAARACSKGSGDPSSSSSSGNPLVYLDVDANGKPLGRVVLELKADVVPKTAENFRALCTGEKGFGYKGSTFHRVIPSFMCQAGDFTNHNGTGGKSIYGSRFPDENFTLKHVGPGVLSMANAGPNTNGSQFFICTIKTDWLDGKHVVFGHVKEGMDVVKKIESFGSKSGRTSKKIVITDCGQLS
Chain of Peptidyl-prolyl cis-trans isomerase B (P23284 whole entry): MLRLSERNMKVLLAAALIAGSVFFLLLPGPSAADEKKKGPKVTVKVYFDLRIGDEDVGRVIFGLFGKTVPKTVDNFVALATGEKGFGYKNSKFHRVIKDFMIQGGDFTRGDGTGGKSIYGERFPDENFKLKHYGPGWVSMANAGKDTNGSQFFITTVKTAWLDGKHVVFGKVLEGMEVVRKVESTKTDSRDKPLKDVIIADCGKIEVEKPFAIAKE
Chain of Bile salt export pump (O95342 whole entry): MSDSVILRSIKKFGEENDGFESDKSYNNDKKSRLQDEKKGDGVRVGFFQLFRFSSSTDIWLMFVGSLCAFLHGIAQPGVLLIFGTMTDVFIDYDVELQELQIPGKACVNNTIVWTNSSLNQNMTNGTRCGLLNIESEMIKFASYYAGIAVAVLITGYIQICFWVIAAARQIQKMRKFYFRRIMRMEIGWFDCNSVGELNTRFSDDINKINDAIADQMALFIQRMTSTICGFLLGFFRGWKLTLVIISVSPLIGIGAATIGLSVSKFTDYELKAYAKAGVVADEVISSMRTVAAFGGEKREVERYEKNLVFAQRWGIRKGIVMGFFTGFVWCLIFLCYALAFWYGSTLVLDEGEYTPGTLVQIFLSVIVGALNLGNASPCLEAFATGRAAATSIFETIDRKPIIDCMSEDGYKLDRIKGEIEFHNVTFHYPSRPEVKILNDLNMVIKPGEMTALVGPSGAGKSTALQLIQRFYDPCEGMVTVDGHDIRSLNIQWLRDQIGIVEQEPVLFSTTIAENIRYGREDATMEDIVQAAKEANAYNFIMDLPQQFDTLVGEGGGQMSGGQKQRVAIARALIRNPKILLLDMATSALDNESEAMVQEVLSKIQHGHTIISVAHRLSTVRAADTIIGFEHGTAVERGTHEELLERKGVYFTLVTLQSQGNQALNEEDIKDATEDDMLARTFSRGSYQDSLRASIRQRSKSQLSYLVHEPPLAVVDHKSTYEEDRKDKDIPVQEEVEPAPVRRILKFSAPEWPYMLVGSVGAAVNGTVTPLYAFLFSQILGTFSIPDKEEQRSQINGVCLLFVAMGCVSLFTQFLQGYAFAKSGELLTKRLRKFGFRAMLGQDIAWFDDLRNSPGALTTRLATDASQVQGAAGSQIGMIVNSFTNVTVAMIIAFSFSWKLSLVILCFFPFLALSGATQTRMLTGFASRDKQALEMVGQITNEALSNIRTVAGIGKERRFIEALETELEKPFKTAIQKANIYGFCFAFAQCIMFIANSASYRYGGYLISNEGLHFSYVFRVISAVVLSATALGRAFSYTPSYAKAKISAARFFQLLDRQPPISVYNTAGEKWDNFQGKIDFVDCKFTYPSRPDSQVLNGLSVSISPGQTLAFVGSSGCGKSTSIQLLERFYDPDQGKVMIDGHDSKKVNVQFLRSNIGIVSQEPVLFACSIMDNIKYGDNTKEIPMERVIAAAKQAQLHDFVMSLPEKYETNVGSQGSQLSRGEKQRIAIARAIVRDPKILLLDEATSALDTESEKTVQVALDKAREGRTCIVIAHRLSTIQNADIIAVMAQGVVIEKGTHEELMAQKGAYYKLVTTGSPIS

SMILES	EC50 (Hepatitis C virus [1]) [nM]	IC50 [2] [nM]	solubility kinetic [3] [µg/mL]	logD [4]	Kd [5] [nM]	Kd [6] [nM]	EC50 (Hepatitis C virus [7]) [nM]	IC50 (PBMC) [nM]	IC50 [8] [nM]	IC50 [9] [nM]	IC50 (Bile salt export pump) [nM]	IC50 [10] [nM]	AUC at 72 h [11] [µM·h]
C/C=C/C[C@@H](C)[C@@H](O)[C@H]1C(=O)N[C@@H](CC)C(=O)N(C)[C@H](C)C(=O)N(C)[C@@H]([C@@H](C)CN2CCN(CCOC)CC2)C(=O)N[C@@H](C(C)C)C(=O)N(C)[C@@H](CC(C)C)C(=O)N[C@@H](C)C(=O)N[C@H](C)C(=O)N(C)[C@@H](CC(C)C)C(=O)N(C)[C@@H](CC(C)C)C(=O)N(C)[C@@H](C(C)C)C(=O)N1C	40	6100	1100 (≈ 818 µM)	3.9	1.2	0.9	70	13200	1200	880	1600	6300	58.4
C/C=C/C[C@@H](C)[C@@H](O)[C@H]1C(=O)N[C@@H](CC)C(=O)N(C)[C@H](C)C(=O)N(CC)[C@@H](C(C)C)C(=O)N[C@@H](C(C)C)C(=O)N(C)[C@@H](CC(C)C)C(=O)N[C@@H](C)C(=O)N[C@H](C)C(=O)N(C)[C@@H](CC(C)C)C(=O)N(C)[C@@H](CC(C)C)C(=O)N(C)[C@@H](C(C)C)C(=O)N1C [ALISPORIVIR]	46	800	< 5	> 6	1	1	70	500	180	220	110	590	22.1
